A word on the MIC: it is the least concentration at which growth counts as inhibited. A high value points to a need for much substance.

Converted amounts (≈) assume the structure as drawn.

Assay type in all cases: functional, Salmonella enterica subsp. enterica serovar Enteritidis
In assay [1] the test system is Salmonella enteritidis. The assay can be described thus: Antimicrobial activity against soxS::aph-deficient ciprofloxacin-resistant Salmonella enterica serovar enteritidis isolate 104-cip harboring gyrA D87Y,S83F mutant gene by Etest. The gist of the method: (§1)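 Deletions (acrB, marA, soxS or ramA) were moved from SL1344 mutants into the isolates by P22 phage transduction. Transductants were selected on LB agar with 50 µg/ml kanamycin, and insertion of the kanamycin resistance gene was confirmed by PCR. MICs were then determined by Etest.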

In assay [2] the test system is Salmonella enteritidis. In words: Antimicrobial activity against ramA::aph-deficient ciprofloxacin-resistant Salmonella enterica serovar enteritidis isolate 5408-cip harboring gyrA D87Y, gyrB E466D, parE V461G mutant gene by Etest. In short, it runs like this:
as §1

Assay [3] relates to Salmonella enteritidis. The assay can be described thus: Antimicrobial activity against ciprofloxacin-resistant Salmonella enterica serovar enteritidis isolate 5408-cip harboring gyrA D87Y, gyrB E466D, parE V461G mutant gene by Etest.
Assay [4] deals with Salmonella enteritidis. In words: Antimicrobial activity against Salmonella enterica serovar enteritidis isolate 104-cip harboring gyrA D87Y,S83F mutant gene by Etest.
Assay [5] concerns Salmonella enteritidis. In words: Antimicrobial activity against acrB::aph-deficient ciprofloxacin-resistant Salmonella enterica serovar enteritidis isolate 5408-cip harboring gyrA D87Y, gyrB E466D, parE V461G mutant gene by Etest. In short, it runs like this: as §1
For assay [6], the system named is Salmonella enteritidis. The assay can be described thus: Antimicrobial activity against acrB::aph-deficient ciprofloxacin-resistant Salmonella enterica serovar enteritidis isolate 104-cip harboring gyrA D87Y,S83F mutant gene by Etest. In short, it runs like this:
as §1

Assay [7] has as its system Salmonella enteritidis. In words: Antimicrobial activity against Salmonella enterica serovar enteritidis isolate 5408 harboring gyrA D87Y mutant gene by Etest.
Assay [8] deals with Salmonella enteritidis. The assay can be described thus: Antimicrobial activity against marA::aph-deficient ciprofloxacin-resistant Salmonella enterica serovar enteritidis isolate 104-cip harboring gyrA D87Y,S83F mutant gene by Etest. The gist of the method:
as §1

Assay [9] deals with Salmonella enteritidis. The assay can be described thus: Antimicrobial activity against Salmonella enterica serovar enteritidis isolate 104 harboring gyrA D87Y mutant gene by Etest.
The test system of assay [10] is Salmonella enteritidis. The assay can be described thus: Antimicrobial activity against acrB::aph-deficient Salmonella enterica serovar enteritidis isolate 51 harboring gyrA D87Y mutant gene by Etest. The gist of the method: as §1
The test system of assay [11] is Salmonella enteritidis. In words: Antimicrobial activity against ciprofloxacin-resistant Salmonella enterica serovar enteritidis isolate 5408-cip harboring gyrB gene gyrA D87Y, parE V461G mutant gene by Etest. The gist of the method:
(§2)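 Wild-type alleles of the target genes were carried on plasmids and introduced into the ciprofloxacin-selected mutants by electrotransformation. Transformants were selected on LB agar with 50 µg/ml kanamycin at 37°C overnight. Quinolone MICs of the transformants were read by Etest strips alongside those of the parent and mutant strains.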

For assay [12], the system named is Salmonella enteritidis. In words: Antimicrobial activity against ciprofloxacin-resistant Salmonella enterica serovar enteritidis isolate 104-cip harboring gyrA gene by Etest. In short, it runs like this:
as §2

Assay [13] has as its system Salmonella enteritidis. The assay can be described thus: Antimicrobial activity against acrB::aph-deficient Salmonella enterica serovar enteritidis isolate 104 harboring gyrA D87Y mutant gene by Etest. In short, it runs like this:
as §1

Assay [14] relates to Salmonella enteritidis. The assay can be described thus: Antimicrobial activity against Salmonella enterica serovar enteritidis isolate 104 harboring gyrA gene by Etest.
The test system of assay [15] is Salmonella enteritidis. The assay can be described thus: Antimicrobial activity against Salmonella enterica serovar enteritidis isolate 51 harboring gyrA D87Y mutant gene by Etest.
Assay [16] concerns Salmonella enteritidis. In words: Antimicrobial activity against ciprofloxacin-resistant Salmonella enterica serovar enteritidis isolate 5408-cip harboring parE gene gyrA D87Y, gyrB E466D mutant gene by Etest. The gist of the method:
as §2

The subject of assay [17] is Salmonella enteritidis. The assay can be described thus: Antimicrobial activity against ciprofloxacin-resistant Salmonella enterica serovar enteritidis isolate 5408-cip harboring gyrA gene, gyrB E466D, parE V461G mutant gene by Etest. In short, it runs like this:
as §2

Assay [18] relates to Salmonella enteritidis. The assay can be described thus: Antimicrobial activity against Salmonella enterica serovar enteritidis isolate 54 harboring gyrA D87Y mutant gene by Etest.
The subject of assay [19] is Salmonella enteritidis. The assay can be described thus: Antimicrobial activity against Salmonella enterica serovar enteritidis isolate CUH48 by Etest.
The subject of assay [20] is Salmonella enteritidis. In words: Antimicrobial activity against acrB::aph-deficient Salmonella enterica serovar enteritidis isolate 5408 harboring gyrA D87Y mutant gene by Etest. The gist of the method:
as §1

Assay [21] has as its system Salmonella enteritidis. In words: Antimicrobial activity against acrB::aph-deficient Salmonella enterica serovar enteritidis isolate 4931 harboring gyrA D87Y mutant gene by Etest. In short, it runs like this: as §1
Assay [22] has as its system Salmonella enteritidis. The assay can be described thus: Antimicrobial activity against Salmonella enterica serovar enteritidis isolate 58 harboring gyrA D87Y mutant gene by Etest.
Assay [23] deals with Salmonella enteritidis. The assay can be described thus: Antimicrobial activity against Salmonella enterica serovar enteritidis isolate NCTC 13349 by Etest.
Assay [24] concerns Salmonella enteritidis. In words: Antimicrobial activity against acrB::aph-deficient Salmonella enterica serovar enteritidis isolate CUH60 harboring gyrA D87Y mutant gene by Etest. The gist of the method: as §1
The test system of assay [25] is Salmonella enteritidis. In words: Antimicrobial activity against Salmonella enterica serovar enteritidis isolate CUH52 by Etest.
Assay [26] concerns Salmonella enteritidis. The assay can be described thus: Antimicrobial activity against Salmonella enterica serovar enteritidis isolate 5408 harboring gyrA gene by Etest.

For `CN(C)[C@@H]1C(O)=C(C(N)=O)C(=O)[C@@]2(O)C(O)=C3C(=O)c4c(O)cccc4[C@@](C)(O)[C@H]3C[C@@H]12` [TETRACYCLINE], the MIC with Salmonella enteritidis [1] worked out at 0.75 µg/mL (≈ 1.69 µM); in the assay on Salmonella enteritidis [2], 1 µg/mL (≈ 2.25 µM); against Salmonella enteritidis [3], 1.5 µg/mL (≈ 3.38 µM); against Salmonella enteritidis [4] it was 12 µg/mL (≈ 27 µM); in the assay on Salmonella enteritidis [5], 0.094 µg/mL (≈ 0.212 µM); against Salmonella enteritidis [6] it was 0.25 µg/mL (≈ 0.563 µM). Further, the MIC in the assay with Salmonella enteritidis [7] was found to be 1 µg/mL (≈ 2.25 µM); in the assay on Salmonella enteritidis [8] it was 1.5 µg/mL (≈ 3.38 µM); in the assay with Salmonella enteritidis [9], 1 µg/mL (≈ 2.25 µM).
Consider `CC1(C)S[C@@H]2[C@H](NC(=O)[C@H](N)c3ccccc3)C(=O)N2[C@H]1C(=O)O` [AMPICILLIN], for which the MIC with Salmonella enteritidis [1] was determined as 0.5 µg/mL (≈ 1.43 µM); with Salmonella enteritidis [2] it was 1 µg/mL (≈ 2.86 µM); against Salmonella enteritidis [3], 4 µg/mL (≈ 11.4 µM); in the assay on Salmonella enteritidis [4] it was 16 µg/mL (≈ 45.8 µM); in the assay with Salmonella enteritidis [5], 0.094 µg/mL (≈ 0.269 µM); against Salmonella enteritidis [6], 0.125 µg/mL (≈ 0.358 µM). Also, the MIC worked out at 1 µg/mL (≈ 2.86 µM) in the assay with Salmonella enteritidis [7], 1.5 µg/mL (≈ 4.29 µM) in the assay on Salmonella enteritidis [8] and 1 µg/mL (≈ 2.86 µM) in the assay on Salmonella enteritidis [9].
As for `O=C(O)c1cn(C2CC2)c2cc(N3CCNCC3)c(F)cc2c1=O` [CIPROFLOXACIN], the MIC against Salmonella enteritidis [10] was determined as 0.032 µg/mL (≈ 0.0966 µM); in the assay on Salmonella enteritidis [11], 3 µg/mL (≈ 9.05 µM); in the assay on Salmonella enteritidis [12] it was 0.094 µg/mL (≈ 0.284 µM); in the assay on Salmonella enteritidis [13], 0.032 µg/mL (≈ 0.0966 µM); with Salmonella enteritidis [1], 1.5 µg/mL (≈ 4.53 µM); against Salmonella enteritidis [14], 0.047 µg/mL (≈ 0.142 µM). Besides, the MIC in the assay with Salmonella enteritidis [2] is 4 µg/mL (≈ 12.1 µM); in the assay with Salmonella enteritidis [15] it was 0.19 µg/mL (≈ 0.573 µM); with Salmonella enteritidis [16], more than 32 µg/mL; against Salmonella enteritidis [17] it was 1 µg/mL (≈ 3.02 µM); in the assay with Salmonella enteritidis [18], 0.19 µg/mL (≈ 0.573 µM); against Salmonella enteritidis [19], 0.016 µg/mL (≈ 0.0483 µM). Also, the MIC against Salmonella enteritidis [5] stood at 0.5 µg/mL (≈ 1.51 µM); against Salmonella enteritidis [20], 0.047 µg/mL (≈ 0.142 µM); with Salmonella enteritidis [21], 0.047 µg/mL (≈ 0.142 µM); with Salmonella enteritidis [6] it was 0.38 µg/mL (≈ 1.15 µM); with Salmonella enteritidis [22], 0.125 µg/mL (≈ 0.377 µM); in the assay with Salmonella enteritidis [23] it was 0.023 µg/mL (≈ 0.0694 µM). Besides, the MIC against Salmonella enteritidis [24] is 0.032 µg/mL (≈ 0.0966 µM); against Salmonella enteritidis [25], 0.016 µg/mL (≈ 0.0483 µM); in the assay with Salmonella enteritidis [26], 0.032 µg/mL (≈ 0.0966 µM); against Salmonella enteritidis [8], 4 µg/mL (≈ 12.1 µM).
With `O=C(N[C@H](CO)[C@H](O)c1ccc([N+](=O)[O-])cc1)C(Cl)Cl` [CHLORAMPHENICOL], the MIC turned out to be 1.5 µg/mL (≈ 4.64 µM) with Salmonella enteritidis [1]; 3 µg/mL (≈ 9.28 µM) in the assay on Salmonella enteritidis [2]; 16 µg/mL (≈ 49.5 µM) with Salmonella enteritidis [3]; 96 µg/mL (≈ 297 µM) in the assay on Salmonella enteritidis [4]; 0.5 µg/mL (≈ 1.55 µM) in the assay with Salmonella enteritidis [5]; 0.75 µg/mL (≈ 2.32 µM) in the assay with Salmonella enteritidis [6]. The MIC with Salmonella enteritidis [7] was found to be 3 µg/mL (≈ 9.28 µM); against Salmonella enteritidis [8], 3 µg/mL (≈ 9.28 µM); with Salmonella enteritidis [9], 2 µg/mL (≈ 6.19 µM).

The values above are taken from ChEMBL document CHEMBL1629649, “Multiple regulatory pathways associated with high-level ciprofloxacin and multidrug resistance in Salmonella enterica serovar enteritidis: involvement of RamA and other global regulators” (2009).
